Results on 22 compounds are retold here after ChEMBL document CHEMBL3808358, “Rational Design of Small Peptides for Optimal Inhibition of Cyclooxygenase-2: Development of a Highly Effective Anti-Inflammatory Agent” (J Med Chem, 2016).

Structures are written as SMILES. Active and inactive are the calls of the source. The rule behind the calls is not given here. Residues, ends and D or L forms follow the SMILES beside them. *: point of attachment. Cbz = O=C(OCc1ccccc1)* Where only a bound is given, the exact number is not on record here.

Assay [1] concerns the target Prostaglandin G/H synthase 1 (Homo sapiens) (UniProt P23219). Nature of the assay: Inhibition of COX1 in healthy human whole blood assessed as calcium ionophore A23187-stimulated TXB2 level at 1 uM preincubated for 60 mins followed by A23187 addition measured after 30 mins by ELISA. It counts as tissue-based. The procedure, abridged: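 Fresh venous blood from a healthy volunteer is collected in EDTA. 1 mL samples receive compound, indomethacin or DMSO vehicle (final 1 μM). After 60 min, A23187 is added (final 50 μM). After 30 min, samples are centrifuged at 4 °C and TxB2 in plasma is measured by ELISA, read at 420 nm. Samples are run in duplicate.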

Assay [2] deals with Mus musculus. Nature of the assay: Analgesic activity in Swiss albino mouse assessed as reduction in capsaicin-induced paw licking at 10 mg/kg, ip dosed 30 mins before capsaicin injection measured for 10 mins. The class given is functional, organism-based. The procedure, abridged:
(§1)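 Swiss albino mice of either sex (25-35 g), kept at 22 ± 2 °C on a 12 h light/dark cycle with free food and water. 5 animals per group. Capsaicin (1.6 μg in 20 μL) is injected into the plantar surface of the hind paw. Pain is scored as the number of paw lickings over 10 min.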

For assay [3], the system named is Mus musculus. Nature of the assay: Analgesic activity in Swiss albino mouse assessed as reduction in formalin-induced paw flinches in inflammatory phase at 5 mg/kg, ip dosed 30 mins before formalin injection measured after 15 to 30 mins. It counts as functional, organism-based. A digest of the protocol:
(§2)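 Swiss albino mice of either sex (25-35 g). 20 μL of 2% formalin is injected into the plantar surface of the right hind paw 30 min after treatment. Hind paw flinches are counted for the neurogenic phase (0-5 min) and the inflammatory phase (15-30 min). Results are given as mean ± SEM.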

The test system of assay [4] is Mus musculus. Description: Analgesic activity in Swiss albino mouse assessed as reduction in formalin-induced paw flinches in neurogenic phase at 5 mg/kg, ip dosed 30 mins before formalin injection measured up to 5 mins. It counts as functional, organism-based. The procedure, abridged:
as §2

Assay [5] relates to Mus musculus. Description: Antiinflammatory activity in Swiss albino mouse assessed as reduction in carrageenan-induced paw edema at 10 mg/kg, ip dosed 30 mins before carrageenan injection measured up to 300 mins by vernier calliper method relative to control. The class given is functional, organism-based.
For assay [6], the target named is T1, Prostaglandin G/H synthase 1 (Ovis aries, UniProt P05979).
T1 sequence (P05979 whole entry): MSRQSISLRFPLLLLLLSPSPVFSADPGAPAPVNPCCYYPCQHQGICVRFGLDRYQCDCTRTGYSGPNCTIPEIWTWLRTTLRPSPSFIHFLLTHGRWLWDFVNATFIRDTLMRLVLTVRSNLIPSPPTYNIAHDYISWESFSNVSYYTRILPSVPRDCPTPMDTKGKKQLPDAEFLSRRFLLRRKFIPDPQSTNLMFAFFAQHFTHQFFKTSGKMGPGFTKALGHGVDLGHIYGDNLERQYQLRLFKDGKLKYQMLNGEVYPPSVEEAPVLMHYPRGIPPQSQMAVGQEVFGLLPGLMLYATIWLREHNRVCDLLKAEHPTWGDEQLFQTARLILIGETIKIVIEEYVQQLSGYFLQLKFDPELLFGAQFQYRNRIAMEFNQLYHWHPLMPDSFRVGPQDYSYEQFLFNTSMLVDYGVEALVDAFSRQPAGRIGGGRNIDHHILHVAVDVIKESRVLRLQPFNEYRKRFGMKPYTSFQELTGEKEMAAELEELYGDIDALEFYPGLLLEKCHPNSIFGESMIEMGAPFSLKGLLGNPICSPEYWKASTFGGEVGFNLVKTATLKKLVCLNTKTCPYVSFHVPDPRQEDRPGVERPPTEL
Description: Inhibition of ovine COX1 assessed as reduction in PGH2-derived PGF2alpha using arachidonic acid as substrate preincubated for 10 mins followed by substrate addition measured after 2 mins by enzyme immunoassay. A digest of the protocol: (§3)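 Ovine COX-1 and human recombinant COX-2 with heme are preincubated with inhibitor for 10 min at 37 °C. Arachidonic acid is then added for 2 min at 37 °C. Prostaglandins are quantified by competitive AChE-tracer EIA, read at 420 nm. Four concentrations (10^-5 to 10^-8 M) are tested in triplicate. IC50 is taken from the dose-response curve of the mean % inhibition.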

The target in assay [7] is T2, Prostaglandin G/H synthase 2 (Homo sapiens, UniProt P35354).
T2 sequence (P35354 whole entry): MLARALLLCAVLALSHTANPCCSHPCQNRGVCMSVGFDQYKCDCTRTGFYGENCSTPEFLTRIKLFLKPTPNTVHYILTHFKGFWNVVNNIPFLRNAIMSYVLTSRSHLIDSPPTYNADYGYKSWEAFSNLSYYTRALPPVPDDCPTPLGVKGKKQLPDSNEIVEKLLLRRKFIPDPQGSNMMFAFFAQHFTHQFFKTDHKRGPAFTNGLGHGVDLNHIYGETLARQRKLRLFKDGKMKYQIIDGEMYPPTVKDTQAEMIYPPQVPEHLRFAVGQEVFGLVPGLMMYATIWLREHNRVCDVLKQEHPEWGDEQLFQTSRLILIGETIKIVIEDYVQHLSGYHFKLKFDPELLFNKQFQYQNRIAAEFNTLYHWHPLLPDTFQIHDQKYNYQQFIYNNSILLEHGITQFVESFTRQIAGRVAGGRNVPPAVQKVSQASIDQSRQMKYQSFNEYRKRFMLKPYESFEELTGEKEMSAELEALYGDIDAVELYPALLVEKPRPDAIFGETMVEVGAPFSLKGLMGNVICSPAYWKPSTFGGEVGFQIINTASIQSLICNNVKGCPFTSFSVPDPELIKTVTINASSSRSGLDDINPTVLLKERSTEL
Description: Inhibition of human recombinant COX2 assessed as reduction in PGH2-derived PGF2alpha using arachidonic acid as substrate preincubated for 10 mins followed by substrate addition measured after 2 mins by enzyme immunoassay.

Assay [8] is described as follows: Selectivity index, ratio of IC50 for ovine COX1 to IC50 for human recombinant COX2. A digest of the protocol:
as §3

The test system of assay [9] is Mus musculus. Nature of the assay: Analgesic activity in Swiss albino mouse assessed as reduction in capsaicin-induced paw licking at 5 to 10 mg/kg, ip dosed 30 mins before capsaicin injection measured for 10 mins. The class given is functional, organism-based. The procedure, abridged:
as §1

Sequence of Prostaglandin G/H synthase 1 (Homo sapiens) (P23219 whole entry): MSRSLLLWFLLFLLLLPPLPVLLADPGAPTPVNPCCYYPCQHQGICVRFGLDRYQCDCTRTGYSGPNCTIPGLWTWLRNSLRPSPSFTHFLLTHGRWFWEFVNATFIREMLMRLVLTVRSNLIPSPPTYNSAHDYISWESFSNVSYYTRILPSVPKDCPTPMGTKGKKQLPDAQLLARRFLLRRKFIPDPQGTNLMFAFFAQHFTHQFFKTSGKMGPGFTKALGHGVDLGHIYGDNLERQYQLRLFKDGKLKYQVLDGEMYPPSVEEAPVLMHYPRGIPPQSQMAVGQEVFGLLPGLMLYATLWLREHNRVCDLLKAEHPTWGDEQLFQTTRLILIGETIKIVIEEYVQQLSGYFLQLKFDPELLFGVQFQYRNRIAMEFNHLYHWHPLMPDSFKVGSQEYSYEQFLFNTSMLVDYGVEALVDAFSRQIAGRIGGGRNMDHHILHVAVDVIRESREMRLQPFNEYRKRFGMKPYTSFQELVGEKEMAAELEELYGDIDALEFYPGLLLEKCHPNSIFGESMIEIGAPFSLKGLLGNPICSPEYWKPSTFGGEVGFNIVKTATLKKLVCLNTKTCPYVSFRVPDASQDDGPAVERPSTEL

Take `COc1ccc2c(c1)c(CC(=O)O)c(C)n2C(=O)c1ccc(Cl)cc1`: in assay [1], the Activity stood at 2.7 ng/mL. The outcome in the assay on Mus musculus [2] was Active.

Consider `O=C(O)Cc1ccccc1Nc1c(Cl)cccc1Cl`, for which the result with Mus musculus [3] and in the assay with Mus musculus [5] was Active. Besides, the result in the assay on Mus musculus [4] was inactive.

Turning to `CC(C)C[C@H](NC(=O)[C@@H](NC(=O)[C@H](C)NC(=O)CNC(=O)OCc1ccccc1)C(C)C)C(=O)O` (Cbz-GAVL-OH), the values for the IC50 in assay [6] and in [7] were above 10 µM and 8 µM, respectively.

Regarding `COC(=O)[C@H](CC(C)C)NC(=O)[C@@H](NC(=O)[C@H](C)NC(=O)CNC(=O)OCc1ccccc1)C(C)C` (Cbz-GAVL-OMe), the concentration for half-maximal inhibition (IC50) was above 10 µM in assay [6] and 22 µM in assay [7].

For the compound `CC(C)C[C@H](NC(=O)[C@H](Cc1ccccc1)NC(=O)CNC(=O)CNC(=O)OCc1ccccc1)C(=O)O` (Cbz-GGFL-OH), the results for the IC50 in [6] and in assay [7] were 3 µM and 0.5 µM, respectively. In addition, the Ratio IC50 in [8] was found to be 6.

As to `COC(=O)[C@H](CC(C)C)NC(=O)[C@H](Cc1ccccc1)NC(=O)CNC(=O)CNC(=O)OCc1ccccc1` (Cbz-GGFL-OMe), the IC50 is above 10 µM in [6] and 20 µM in assay [7].

As for `CC(C)C[C@H](NC(=O)[C@H](C)NC(=O)[C@@H](NC(=O)CNC(=O)OCc1ccccc1)C(C)C)C(=O)O` (Cbz-GVAL-OH), the IC50 in [6] is 3 µM; in [7] it was 0.3 µM. The Ratio IC50 in [8] was 10.

For `COC(=O)[C@H](CC(C)C)NC(=O)[C@H](C)NC(=O)[C@@H](NC(=O)CNC(=O)OCc1ccccc1)C(C)C` (Cbz-GVAL-OMe), the IC50 in assay [6] is above 10 µM; in [7], 19 µM.

`CC(C)[C@H](NC(=O)[C@H](C)NC(=O)CNC(=O)OCc1ccccc1)C(=O)O` (Cbz-Gly-Ala-Val-OH): the IC50 in [6] was above 10 µM; in assay [7], 3 µM. In assay [8], the Ratio IC50 is above 3.

Take `COC(=O)[C@@H](NC(=O)[C@H](C)NC(=O)CNC(=O)OCc1ccccc1)C(C)C` (Cbz-Gly-Ala-Val-OMe): the IC50 in [6] is 8 µM; in assay [7], 0.1 µM. In the assay on Mus musculus [9], the result was Active. For the same compound, in [8], the Ratio IC50 was determined as 80.

Regarding `O=C(O)CNC(=O)CNC(=O)OCc1ccccc1` (Cbz-Gly-Gly-OH), the half-maximal inhibitory concentration (IC50) in [6] is above 10 µM.

`COC(=O)CNC(=O)CNC(=O)OCc1ccccc1` (Cbz-Gly-Gly-OMe): the IC50 was above 10 µM in [6] and 1 µM in assay [7]. In [8], the Ratio IC50 is above 10.

For `CC(C)C[C@H](NC(=O)CNC(=O)[C@@H](NC(=O)OCc1ccccc1)C(C)C)C(=O)N[C@@H](C)C(=O)O` (Cbz-VGLA-OH), the IC50 came out at 0.3 µM in assay [6] and 0.05 µM in [7]. Also, the Ratio IC50 in assay [8] was determined as 6.

For `COC(=O)[C@H](C)NC(=O)[C@H](CC(C)C)NC(=O)CNC(=O)[C@@H](NC(=O)OCc1ccccc1)C(C)C` (Cbz-VGLA-OMe), the IC50 in [6] was above 10 µM; in [7], 0.08 µM. Further, the result in the assay with Mus musculus [9] was Active. In assay [8], the Ratio IC50 is above 125.

Consider `CC(C)C[C@H](NC(=O)CNC(=O)[C@@H](NC(=O)OCc1ccccc1)C(C)C)C(=O)O` (Cbz-Val-Gly-Leu-OH), for which the IC50 is above 10 µM in assay [6] and 28 µM in assay [7].

As for `COC(=O)[C@H](CC(C)C)NC(=O)CNC(=O)[C@@H](NC(=O)OCc1ccccc1)C(C)C` (Cbz-Val-Gly-Leu-OMe), the IC50 is above 10 µM in assay [6] and 56 µM in assay [7].

In the case of `CC(C)[C@H](NC(=O)OCc1ccccc1)C(=O)NCC(=O)O` (Cbz-Val-Gly-OH), the IC50 in [6] is above 10 µM; in assay [7] it was 55 µM.

In the case of `COC(=O)CNC(=O)[C@@H](NC(=O)OCc1ccccc1)C(C)C` (Cbz-Val-Gly-OMe), the figures for the IC50 in assay [6] and in assay [7] were above 10 µM and 75 µM, respectively.

On to `CC(C)C[C@H](NC(=O)[C@H](Cc1ccccc1)NC(=O)CNC(=O)CN)C(=O)O` (H-GGFL-OH), for which the IC50 in assay [6] was above 10 µM; in assay [7] it was 0.4 µM. Further, the Ratio IC50 in [8] was above 25.

Turning to `CC(C)[C@H](NC(=O)[C@H](C)NC(=O)CN)C(=O)O` (H-Gly-Ala-Val-OH), the figures for the IC50 in assay [6] and in [7] were 9 µM and 0.2 µM, respectively. Also, the Ratio IC50 in [8] was determined as 45.

With `COC(=O)[C@@H](NC(=O)[C@H](C)NC(=O)CN)C(C)C` (H-Gly-Ala-Val-OMe), the results for the IC50 in [6] and in [7] were above 10 µM and 10 µM, respectively. The Ratio IC50 in assay [8] was above 1.

As for `COC(=O)[C@H](CC(C)C)NC(=O)CNC(=O)[C@@H](N)C(C)C` (H-Val-Gly-Leu-OMe), the IC50 is above 10 µM in assay [6] and 10 µM in assay [7].
